The source made the active and inactive calls.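 The calls were made as follows, unless noted: active = viability at or below 10% of carrier control in both of two separate runs; inconclusive = viability at or below 10% in only one of the two runs; inactive = the rest.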
Legend:
[1] = Her2 expression decrease, cell viability multiplex – SKBR3 breast tumor cells, AlphaScreen, ATP viability, primary screen (AID 461;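 active = Her2 level under about 52% in both replicate screens, with viability over 70% of control, limit read from the data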;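 as to Her2 level: lower value means less Her2 protein in the cells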;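 as to viability: percent of carrier control wells set as 100% viability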); conditions: SKBR3 Her2 protein level, 18-24 h, measured here: SKBR3 viability, ATP luminescence, at 10 µM
[2] = target: Receptor tyrosine-protein kinase erbB-2 (Homo sapiens) (UniProt P04626); assay: as above; conditions: 18-24 h, at 10 µM, stronger effect = lower value
Receptor tyrosine-protein kinase erbB-2 (Homo sapiens), sequence (P04626 whole entry, looked up): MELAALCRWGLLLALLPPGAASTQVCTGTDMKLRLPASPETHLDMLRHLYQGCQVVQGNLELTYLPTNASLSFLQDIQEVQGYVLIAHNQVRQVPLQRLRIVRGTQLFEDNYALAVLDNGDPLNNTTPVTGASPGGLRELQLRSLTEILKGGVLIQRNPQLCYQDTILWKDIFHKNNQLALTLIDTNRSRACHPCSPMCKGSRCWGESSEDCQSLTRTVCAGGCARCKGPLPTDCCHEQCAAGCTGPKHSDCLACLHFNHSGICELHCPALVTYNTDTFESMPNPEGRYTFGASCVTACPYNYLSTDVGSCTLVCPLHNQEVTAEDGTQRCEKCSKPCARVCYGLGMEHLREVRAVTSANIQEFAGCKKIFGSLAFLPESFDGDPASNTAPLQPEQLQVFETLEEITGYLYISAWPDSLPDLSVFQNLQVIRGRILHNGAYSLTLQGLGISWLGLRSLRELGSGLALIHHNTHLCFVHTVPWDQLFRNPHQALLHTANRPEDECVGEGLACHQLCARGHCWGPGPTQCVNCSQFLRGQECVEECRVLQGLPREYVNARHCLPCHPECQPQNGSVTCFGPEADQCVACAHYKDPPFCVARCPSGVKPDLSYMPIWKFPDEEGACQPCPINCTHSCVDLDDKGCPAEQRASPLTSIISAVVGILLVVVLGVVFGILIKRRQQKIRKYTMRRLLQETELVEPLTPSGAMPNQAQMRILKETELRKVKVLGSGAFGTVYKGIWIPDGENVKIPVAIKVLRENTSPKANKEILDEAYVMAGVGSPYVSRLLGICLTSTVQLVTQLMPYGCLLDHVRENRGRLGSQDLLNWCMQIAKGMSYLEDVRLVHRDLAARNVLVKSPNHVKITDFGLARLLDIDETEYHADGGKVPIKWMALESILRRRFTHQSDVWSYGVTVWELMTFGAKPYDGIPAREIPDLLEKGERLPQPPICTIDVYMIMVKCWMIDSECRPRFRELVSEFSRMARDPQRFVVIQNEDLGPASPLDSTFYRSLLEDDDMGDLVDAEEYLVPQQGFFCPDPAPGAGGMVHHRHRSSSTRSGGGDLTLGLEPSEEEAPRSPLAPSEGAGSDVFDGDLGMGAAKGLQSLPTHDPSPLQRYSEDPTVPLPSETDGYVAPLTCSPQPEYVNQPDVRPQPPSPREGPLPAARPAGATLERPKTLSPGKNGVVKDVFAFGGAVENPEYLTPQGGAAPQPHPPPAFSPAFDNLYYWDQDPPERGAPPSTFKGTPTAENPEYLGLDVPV

[3] = reduced viability of SK-BR-3 breast cancer cells – cell-based, 24 h, human, pilot screen (AID 572); conditions: SK-BR-3 viability, CellTiter-Glo luminescence, at 10 µM, stronger effect = lower value;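 also: compound exposure lasted between 18 and 24 h rather than exactly 24 h; 100% = carrier-treated control wells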
[4] = HUVEC growth inhibition – cell-based, human, primary screen (AID 575;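 active = viability at or below 30% in both replicate assays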;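 also: 100% = median of untreated cell wells with 0.1% DMSO on each plate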); conditions: HUVEC proliferation, CellTiter-Glo luminescence, 72 h; at 10 µM; stronger effect = lower value
Summary of the method: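 Timing: 72 h treatment at 37 °C; material: HUVEC primary cells; technique: CellTiter-Glo luminescence measuring cellular ATP; controls: vehicle and MePR control wells; measure: percent of median DMSO-control luminescence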

[5] = H69AR cell proliferation blockers – human, duplicate replicates, primary screen (AID 580;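 active = viability at or under a set limit in both replicates, limit being median viability minus 3 SD, cut at about 48% in these data, passing the limit was not always enough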;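 also: 100% = mean luminescence of untreated wells and 0% = no signal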); conditions: H69AR lung tumor cells viability, ATP luminescence, 72 h; at 10 µM; stronger effect = lower value
[6] = MRP1 drug-resistance reversers in H69AR cells – cell-based, doxorubicin co-treatment, pilot screen (AID 601;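 active = viability loss from added drug above about 55%, and viability with drug at most 40%, in both replicates, limit read from the data, passing the limit was not always enough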); conditions: CellTiter-Glo, 72 h, at 10 µM; for differential viability (reversal): stronger effect = higher value
[7] = yeast transport mutant growth inhibition pilot in 384-well plates, post-Golgi transport modulator project (AID 636; in the data active = inhibition above about 31%); conditions: absorbance 615 nm, about 18 h, stronger effect = higher value
[8] = growth suppression of yeast trafficking mutant, preliminary HTS, modulators of trafficking downstream of Golgi apparatus project, 1536-format plate, OD 615 nm (AID 637; in the data active = inhibition above about 30%); conditions: yeast transport mutant growth, absorbance 615 nm, 18 h; stronger effect = higher value
[9] = H69AR cells + 2 uM doxorubicin, measured here: viability with 2 uM doxorubicin, stronger effect = lower value
[10] = H69AR cells, compound alone cytotoxicity

SMILES | viability [1] | Her2 level [2] | viability [3] | viability [4] | viability [5] | differential viability (reversal) ([6]; H69AR cells + 2 uM doxorubicin) | viability [6, 9] | viability [6, 10] | inhibition [7] | inhibition [8]
CCCn1c(SCC(=O)NCCc2ccccc2)nnc1-c1ccccn1 | 97.5% | 100% (inactive) | 97.5% (inactive) | 108% (inactive) | 93.9% (inactive) | -11.1% (inactive) | 105% | 93.9% | -2.8% (inactive) | -5.16% (inactive)
Cc1ccc2oc(-c3ccccc3C(=O)O)cc(=O)c2c1 | 88.5% | 84.5% (inactive) | 88.5% (inactive) | 89.3% (inactive) | 101% (inactive) | -2.34% (inactive) | 103% | 101% | -6.93% (inactive) | 6.07% (inactive)
COc1cc2[nH]c(=O)c(C(=O)NCCCN3CCCCC3)c(O)c2cc1OC | 99.5% | 99% (inactive) | 99.5% (inactive) | 99.5% (inactive) | 98.7% (inactive) | 7.58% (inactive) | 91.1% | 98.7% | -6.35% (inactive) | 1.11% (inactive)
CCn1c(C(=O)N2CCCC(C(=O)NCCCc3ccccc3)C2)cc2sccc21 (stereo not given) | 102% | 96.5% (inactive) | 102% (inactive) | 64.3% (inactive) | 96.7% (inactive) | 3.47% (inactive) | 93.2% | 96.7% | -2.08% (inactive) | -9.84% (inactive)
O=C(Nc1cccc(NC(=O)c2cccnc2)c1)c1cccnc1 | 89% | 80% (inactive) | 89% (inactive) | 119% (inactive) | 86.7% (inactive) | -2.21% (inactive) | 88.9% | 86.7% | -5% (inactive) | 1.67% (inactive)
CCOC(=O)c1nnn(-c2nonc2N)c1CN1CCc2ccccc2C1 | 102% | 93% (inactive) | 102% (inactive) | 96.4% (inactive) | 91.7% (inactive) | -0.015% (inactive) | 91.7% | 91.7% | -0.13% (inactive) | -3.02% (inactive)
O=C(CCCN1C(=O)c2ccccc2C1=O)Oc1ccc(F)cc1 | 98% | 98% (inactive) | 98% (inactive) | 98.2% (inactive) | 94.8% (inactive) | 9.54% (inactive) | 85.2% | 94.8% | -5.47% (inactive) | 1.29% (inactive)
COc1ccc(CNc2nc(NCc3ccc(OC)cc3)n(S(C)(=O)=O)n2)cc1 | 104% | 114% (inactive) | 104% (inactive) | 92.6% (inactive) | 110% (inactive) | 8.61% (inactive) | 101% | 110% | 0% (inactive) | 0.82% (inactive)
Cc1c(NC(=O)CN2c3cccc4cccc(c34)S2(=O)=O)c(=O)n(-c2ccccc2)n1C | 122% | 93% (inactive) | 122% (inactive) | 82.6% (inactive) | 102% (inactive) | 19.1% (inactive) | 82.5% | 102% | -4.27% (inactive) | 7.9% (inactive)
CC(C)CCNC(=O)NC(=O)CSc1nnc(COc2ccccc2Cl)o1 | 99% | 80.5% (inactive) | 99% (inactive) | 81% (inactive) | 93% (inactive) | 5.9% (inactive) | 87.1% | 93% | -2.24% (inactive) | -5.87% (inactive)
Cc1cc(C(=O)NCc2cccnc2)n(-c2ccccc2)n1 | 93.5% | 97% (inactive) | 93.5% (inactive) | 102% (inactive) | 107% (inactive) | 14.4% (inactive) | 92.9% | 107% | -0.93% (inactive) | -6.07% (inactive)
O=C(CCN1C(=O)COc2ccccc21)N1CCN(c2ccccn2)CC1 | 130% | 96.5% (inactive) | 130% (inactive) | 114% (inactive) | 106% (inactive) | 27.7% (inactive) | 78.6% | 106% | -2.08% (inactive) | 3.33% (inactive)
COc1ccc(-c2ccc(CCC(=O)O)n2NC(=O)c2cccs2)cc1 | 122% | 92% (inactive) | 122% (inactive) | 95.5% (inactive) | 101% (inactive) | 3% (inactive) | 98.3% | 101% | -2.76% (inactive) | 2.06% (inactive)
CCOC(=O)c1c(C)oc2ccc(O)c(CN3CCCCC3)c12 | 87.5% | 79.5% (inactive) | 87.5% (inactive) | 90.2% (inactive) | 86.9% (inactive) | -3.83% (inactive) | 90.7% | 86.9% | -1.84% (inactive) | 2.22% (inactive)
CCCCCC(=O)N1CC2(CC)CN(C(=O)CCCCC)CC(CC)(C1)C2=O | 89% | 124% (inactive) | 89% (inactive) | 91.7% (inactive) | 83.3% (inactive) | -6.35% (inactive) | 89.7% | 83.3% | 0.51% (inactive) | -7.33% (inactive)
COC(=O)c1cc2ccsc2n1Cc1nc(-c2ccc(OC)cc2)oc1C | 85.5% | 82% (inactive) | 85.5% (inactive) | 67.5% (inactive) | 83.6% (inactive) | -12% (inactive) | 95.6% | 83.6% | 0.13% (inactive) | -4.67% (inactive)

SMILES | viability [1] | Her2 level [2] | viability [3] | viability [4] | viability [5] | differential viability (reversal) ([6]; H69AR cells + 2 uM doxorubicin) | viability [6, 9] | viability [6, 10] | inhibition [7] | inhibition [8]
NCC(O)COc1ccc2c(c1)OCO2 (stereo not given) | 99% | 120% (inactive) | 99% (inactive) | 104% (inactive) | 100% (inactive) | 3.33% (inactive) | 97% | 100% | 3.16% (inactive) | 6.39% (inactive)
Cc1cc(=O)n(CC(C)C)c(O)c1C#N | 106% | 98% (inactive) | 106% (inactive) | 99.4% (inactive) | 104% (inactive) | 0.33% (inactive) | 104% | 104% | 0.53% (inactive) | 5.08% (inactive)
Cc1cccc(OCC(=O)N2CCC(N3CCCCCC3)CC2)c1 | 95.5% | 126% (inactive) | 95.5% (inactive) | 97.1% (inactive) | 106% (inactive) | 7.21% (inactive) | 98.8% | 106% | -1.45% (inactive) | -6.07% (inactive)
O=S(=O)(Nc1nc2ccccc2nc1NCc1ccco1)c1ccc(Cl)cc1 | 94% | 103% (inactive) | 94% (inactive) | 69.6% (inactive) | 65.3% (inactive) | -4.42% (inactive) | 69.8% | 65.3% | -4.42% (inactive) | 4.83% (inactive)
O=C1c2ccccc2C(=O)N1Cc1nc2ccccc2c(=O)n1CCN1CCOCC1 | 97.5% | 81.5% (inactive) | 97.5% (inactive) | 111% (inactive) | 88.8% (inactive) | -3.33% (inactive) | 92.2% | 88.8% | -1.18% (inactive) | -4% (inactive)
CCOC(=O)c1ccc(Oc2nc(SC)nc(N(C)C)n2)cc1 | 73.5% | 100% (inactive) | 73.5% (inactive) | 85% (inactive) | 107% (inactive) | 2.66% (inactive) | 105% | 107% | -1.54% (inactive) | -8.17% (inactive)
O=S1(=O)N=C(Nc2nc3c(s2)CCCC3)c2ccccc21 | 82% | 112% (inactive) | 82% (inactive) | 85.4% (inactive) | 78.9% (inactive) | -3.82% (inactive) | 82.7% | 78.9% | 0.93% (inactive) | -7.62% (inactive)
COc1ccccc1NC(=O)C1=C(C)Nc2nc(CCCO)nn2C1c1cccnc1 (stereo not given) | 132% | 94.5% (inactive) | 132% (inactive) | 95.7% (inactive) | 96.2% (inactive) | 11% (inactive) | 85.2% | 96.2% | -6.36% (inactive) | -3.81% (inactive)
COCCNc1nc(SCC(=O)N2CCN(c3ccccc3)CC2)nc2ccccc12 | 72% | 81.5% (inactive) | 72% (inactive) | 84.4% (inactive) | 84.3% (inactive) | 10.4% (inactive) | 73.9% | 84.3% | -7.6% (inactive) | -1.48% (inactive)
O=C(COc1ccccc1)N1CCN(C(=O)c2cccc(F)c2)CC1 | 112% | 90% (inactive) | 112% (inactive) | 102% (inactive) | 101% (inactive) | 13.9% (inactive) | 86.7% | 101% | -8.11% (inactive) | 6.72% (inactive)
O=C(NCC(=O)N(c1cnc2ccccc2c1)C(C(=O)NC1CCCC1)c1ccncc1)c1ccco1 (stereo not given) | 86% | 94% (inactive) | 86% (inactive) | 94.5% (inactive) | 90.1% (inactive) | -3.65% (inactive) | 93.7% | 90.1% | 3.64% (inactive) | 13.4% (inactive)
COc1cc(C(=O)OCC(=O)N(C)Cc2ccccc2)cc(OC)c1OC | 106% | 96.5% (inactive) | 106% (inactive) | 103% (inactive) | 94.8% (inactive) | -2.6% (inactive) | 97.4% | 94.8% | -5.34% (inactive) | 0.79% (inactive)
CCCn1c2c(c(O)c(C(=O)NC)c1=O)CCCC2 | 124% | 95% (inactive) | 124% (inactive) | 92.7% (inactive) | 86% (inactive) | -7.29% (inactive) | 93.3% | 86% | -4.34% (inactive) | 2.42% (inactive)
O=C(c1c(F)cccc1F)N(Cc1ccccn1)C1CCCC1 | 78% | 108% (inactive) | 78% (inactive) | 106% (inactive) | 93.6% (inactive) | 4.68% (inactive) | 88.9% | 93.6% | 3.6% (inactive) | 26.3% (inactive)
COC(=O)c1ccccc1NC(=O)CC(NCc1ccccc1)C(=O)O (stereo not given) | 102% | 111% (inactive) | 102% (inactive) | 103% (inactive) | 104% (inactive) | 0.78% (inactive) | 103% | 104% | -2.11% (inactive) | -12.3% (inactive)
